# Measured values reported in ChEMBL document CHEMBL2021854, “2-Aminopyrimidine based 4-aminoquinoline anti-plasmodial agents. Synthesis, biological activity, structure-activity relationship and mode of action studies” (Eur J Med Chem, 2012).
# pEC50, pIC50: −log10 of the molar value.
# What was measured:
# [1] = Inhibition of beta-hematin formation assessed as Ferriprotoporphyrin IX biomineralisation after 24 hrs; format: functional
# Outline: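 Hemin (0.5 mg/ml in DMSO) was mixed with 0.5 M sodium acetate pH 4.4 and compound, then incubated for 24 h at 37 °C. The pellet was washed with DMSO to remove unreacted hemin and dissolved in 0.1 N NaOH, with A405 read. Percent inhibition was taken versus solvent control, and IC50 by curve fitting.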
# Plasmodium falciparum [2] = assay: Antiplasmodial activity chloroquine-sensitive Plasmodium falciparum 3D7 infected in human A+ erythrocytes assessed as inhibition of [3H]-hypoxanthine incorporation after 24 hrs by scintillation counting; format: functional, organism-based
# Plasmodium falciparum [3] = assay: Antiplasmodial activity chloroquine-resistant Plasmodium falciparum K1 infected in human A+ erythrocytes assessed as inhibition of [3H]-hypoxanthine incorporation after 24 hrs by scintillation counting; format: functional, organism-based
# Plasmodium falciparum [4] = assay: Resistant factor, ratio of IC50 for chloroquine-resistant Plasmodium falciparum K1 to IC50 for chloroquine-sensitive Plasmodium falciparum 3D7; format: functional
# Outline: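 Resistance factor computed as IC50 against K1 divided by IC50 against 3D7, both from the [3H]hypoxanthine incorporation assay.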
# MDCK = assay: Cytotoxicity against MDCK cells assessed as cell viability by colorimetric formazan-based MTS assay; set-up: species or system Canis lupus familiaris; settings: dog, mdck
# Outline: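 Cytotoxicity on MDCK cells; 50% cytotoxic concentration from cell viability measured by colorimetric formazan-based MTS assay.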
# [5] = Cytotoxicity against MDCK cells assessed as minimum compound concentration required to causes microscopically detectable alteration of normal cell morphology; format: cell-based, Canis lupus familiaris; settings: dog
# Outline: (§1)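 Confluent, non-proliferating cell cultures were exposed to the compounds. The endpoint was the minimum concentration producing a microscopically detectable alteration of normal cell morphology.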
# [6] = Selectivity index, ratio of CC50 for MDCK cells to IC50 for chloroquine-resistant Plasmodium falciparum K1; format: functional
# Outline: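 Selectivity index computed as MTS-based CC50 on MDCK cells divided by IC50 against P. falciparum K1.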
# [7] = Cytotoxicity against african green monkey Vero cells assessed as minimum compound concentration required to causes microscopically detectable alteration of normal cell morphology; format: cell-based; settings: chlorocebus sabaeus; outline: as §1
# Human respirovirus 3 = assay: Antiviral activity against Parainfluenza-3 virus infected in african green monkey Vero cells assessed as inhibition of virus-induced cytopathogenicity after 4 days; format: functional, organism-based; settings: Human respirovirus 3, Vero, 96 h
# Outline: (§2)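 Confluent HEL, Vero or HeLa monolayers were inoculated with 100 CCID50 of virus in the presence of varying concentrations of compound. Cytopathicity was scored when it reached completion in untreated, virus-infected control cultures.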
# [8] = test system: Mammalian orthoreovirus 1; assay: Antiviral activity against Reovirus-1 infected in african green monkey Vero cells assessed as inhibition of virus-induced cytopathogenicity after 4 days; format: functional, organism-based; settings: Mammalian orthoreovirus 1, Vero, 96 h; outline: as §2
# Sindbis virus = assay: Antiviral activity against Sindbis virus infected in african green monkey Vero cells assessed as inhibition of virus-induced cytopathogenicity after 4 days; format: functional, organism-based; settings: 96 h; outline: as §2
# Coxsackievirus B4 [9] = assay: Antiviral activity against Coxsackie virus B4 infected in african green monkey Vero cells assessed as inhibition of virus-induced cytopathogenicity after 4 days; format: functional, organism-based; settings: Enterovirus B, 96 h; outline: as §2
# Punta Toro virus = assay: Antiviral activity against Punta Toro virus infected in african green monkey Vero cells assessed as inhibition of virus-induced cytopathogenicity after 4 days; format: functional, organism-based; settings: 96 h; outline: as §2
# Human alphaherpesvirus 1 [10] = assay: Antiviral activity against HSV1 KOS infected in HEL cells assessed as inhibition of virus-induced cytopathogenicity after 4 days; format: functional, organism-based; settings: Human alphaherpesvirus 1, KOS, 96 h
# Outline: (§3)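 Confluent HEL or HeLa monolayers infected with 100 CCID50 of virus in the presence of varying compound concentrations.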
# Human alphaherpesvirus 2 = assay: Antiviral activity against HSV2 G infected in HEL cells assessed as inhibition of virus-induced cytopathogenicity after 4 days; format: functional, organism-based; settings: Human alphaherpesvirus 2, strain G, 96 h; outline: as §2
# [11] = test system: Vesicular stomatitis virus; assay: Antiviral activity against Vesicular stomatitis virus infected in HEL cells assessed as inhibition of virus-induced cytopathogenicity after 4 days; format: functional, organism-based; settings: 96 h; outline: as §3
# Human alphaherpesvirus 1 [12] = assay: Antiviral activity against thymidine kinase-deficient acyclovir-resistant HSV1 KOS infected in HEL cells assessed as inhibition of virus-induced cytopathogenicity after 4 days; format: functional, organism-based; settings: Human alphaherpesvirus 1, KOS, 96 h; outline: as §3
# [13] = Cytotoxicity against human HEL cells assessed as minimum compound concentration required to causes microscopically detectable alteration of normal cell morphology; format: cell-based; outline: as §1
# [14] = Cytotoxicity against human HeLa cells assessed as minimum compound concentration required to causes microscopically detectable alteration of normal cell morphology; format: cell-based; outline: as §1
# [15] = test system: Vesicular stomatitis virus; assay: Antiviral activity against Vesicular stomatitis virus infected in HeLa cells assessed as inhibition of virus-induced cytopathogenicity after 4 days; format: functional, organism-based; settings: 96 h; outline: as §3
# Coxsackievirus B4 [16] = assay: Antiviral activity against Coxsackie virus B4 infected in human HeLa cells assessed as inhibition of virus-induced cytopathogenicity after 4 days; format: functional, organism-based; settings: Enterovirus B, 96 h; outline: as §2
# [17] = test system: Respiratory syncytial virus; assay: Antiviral activity against Respiratory syncytial virus infected in human HeLa cells assessed as inhibition of virus-induced cytopathogenicity after 4 days; format: functional, organism-based; settings: 96 h; outline: as §2
# Influenza A virus [18] = assay: Antiviral activity against Influenza A virus H1N1 infected in MDCK cells assessed as reduction visual scoring of virus-induced cytopathogenicity after 4 days; format: functional, organism-based; settings: 96 h
# Outline: (§4)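 MDCK monolayers infected with 100 CCID50 of influenza A (H1N1 or H3N2) or influenza B, with varying compound concentrations. Cytopathicity read when untreated infected controls reached complete CPE.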
# Influenza A virus [19] = assay: Antiviral activity against Influenza A virus H3N2 infected in MDCK cells assessed as reduction visual scoring of virus-induced cytopathogenicity after 4 days; format: functional, organism-based; settings: 96 h; outline: as §4
# Influenza B virus [20] = assay: Antiviral activity against Influenza B virus infected in MDCK cells assessed as reduction visual scoring of virus-induced cytopathogenicity after 4 days; format: functional, organism-based; settings: 96 h; outline: as §4
# Influenza A virus [21] = assay: Antiviral activity against Influenza A virus H1N1 infected in MDCK cells assessed as inhibition of virus-induced cytopathogenicity after 4 days by colorimetric formazan-based MTS assay; format: functional, organism-based; settings: 96 h
# Influenza A virus [22] = assay: Antiviral activity against Influenza A virus H3N2 infected in MDCK cells assessed as inhibition of virus-induced cytopathogenicity after 4 days by colorimetric formazan-based MTS assay; format: functional, organism-based; settings: 96 h
# Influenza B virus [23] = assay: Antiviral activity against Influenza B virus infected in MDCK cells assessed as inhibition of virus-induced cytopathogenicity after 4 days by colorimetric formazan-based MTS assay; format: functional, organism-based; settings: 96 h
# Human betaherpesvirus 5 [24] = assay: Antiviral activity against Cytomegalovirus AD-169 infected in HEL cells assessed as inhibition of virus plaque formation after 4 days; format: functional, organism-based; settings: Human betaherpesvirus 5, AD169, HEL, 96 h
# Human betaherpesvirus 5 [25] = assay: Antiviral activity against Human cytomegalovirus Davis infected in HEL cells assessed as inhibition of virus plaque formation after 4 days; format: functional, organism-based; settings: Human betaherpesvirus 5, Davis, 96 h
# HeLa = assay: Cytotoxicity against human HeLa cells assessed as cell viability by colorimetric formazan-based MTS assay
# Human alphaherpesvirus 3 [26] = assay: Antiviral activity against […] expressing thymidine kinase infected in HEL cells assessed as reduction of virus plaque formation after 4 days; format: functional, cell-based; settings: Human alphaherpesvirus 3, strain Oka vaccine, 96 h
# Human alphaherpesvirus 3 [27] = assay: Antiviral activity against thymidine kinase-deficient […] infected in HEL cells assessed as reduction of virus plaque formation after 4 days; format: functional, organism-based; settings: Human alphaherpesvirus 3, 07-1, HEL, 96 h
# [28] = Cytotoxicity against cat CRFK cells assessed as cell viability by colorimetric formazan-based MTS assay; set-up: species or system Felis catus; settings: crfk
# [29] = test system: Feline infectious peritonitis virus; assay: Antiviral activity against FIPV infected in cat CRFK cells assessed as inhibition of virus-induced cytopathic effect after 4 days by colorimetric formazan-based MTS assay; format: functional, cell-based; settings: Alphacoronavirus 1, CRFK, 96 h
# Felid alphaherpesvirus 1 = assay: Antiviral activity against Feline herpesvirus infected in cat CRFK cells assessed as inhibition of virus-induced cytopathic effect after 4 days by colorimetric formazan-based MTS assay; format: functional, organism-based; settings: Felid alphaherpesvirus 1, CRFK, 96 h
# [30] = test system: Human immunodeficiency virus 1; assay: Antiviral activity against HIV1 infected in human CEM cells assessed as inhibition of virus-induced cytopathic effect after 4 days; format: functional, organism-based; settings: Human immunodeficiency virus 1, CCRF-CEM, 96 h
# Outline: (§5)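 CEM T-lymphocytes (~3 × 10^5 cells/ml) were infected with HIV-1 IIIB or HIV-2 ROD at ~100 CCID50, then immediately plated with a range of compound concentrations. Giant cell formation was scored microscopically after 4 days at 37 °C. Cytostatic activity was tested in parallel in uninfected CEM cells.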
# [31] = test system: Human immunodeficiency virus 2; assay: Antiviral activity against HIV2 infected in human CEM cells assessed as inhibition of virus-induced cytopathic effect after 4 days; format: functional, organism-based; settings: Human immunodeficiency virus 2, CCRF-CEM, 96 h; outline: as §5
# [32] = Inhibition of beta-hematin formation assessed as Ferriprotoporphyrin IX biomineralisation at 1 mg/ml after 24 hrs; format: functional
# Outline: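 Hemin chloride (0.5 mg/ml in DMSO) mixed with 0.5 M sodium acetate buffer pH 4.4 and drug or solvent control, incubated 37 °C for 24 h. Pellet washed with DMSO to remove unreacted hemin, dissolved in 0.1 N NaOH, absorbance read at 405 nm; percent inhibition relative to control. Highest concentration tested 1 mg/ml.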
Structure (SMILES),pIC50 (Plasmodium falciparum [2]),pIC50 (Plasmodium falciparum [3]),Ratio IC50 (Plasmodium falciparum [4]),CC50 (MDCK) [µM],MCC [5] [µM],Ratio CC50/IC50 [6],MCC [7] [µM],pEC50 (Human respirovirus 3),pEC50 [8],pEC50 (Sindbis virus),pEC50 (Coxsackievirus B4 [9]),pEC50 (Punta Toro virus),pEC50 (Human alphaherpesvirus 1 [10]),pEC50 (Human alphaherpesvirus 2),pEC50 [11],pEC50 (Human alphaherpesvirus 1 [12]),MCC [13] [µM],MCC [14] [µM],pEC50 [15],pEC50 (Coxsackievirus B4 [16]),further results
C=C[C@H]1CN2CC[C@H]1C[C@H]2[C@H](O)c1ccnc2ccc(OC)cc12 [QUININE],–,–,–,–,–,–,–,–,–,–,–,–,–,–,–,–,–,–,–,–,pIC50 [1]: 3.49
CCOC(=O)c1c(C)nc(NCCCNc2ccnc3cc(Cl)ccc23)nc1C,7.20,6.79,2.548,58.2,20,361.89,> 100,< 4.00,< 4.00,< 4.00,< 4.00,< 4.00,< 4.00,< 4.00,< 4.00,< 4.00,≥ 100,> 100,< 4.00,< 4.00,pEC50 [17]: < 4.00; pEC50 (Influenza A virus [18]): < 5.40; pEC50 (Influenza A virus [19]): < 5.40; pEC50 (Influenza B virus [20]): < 5.40; pEC50 (Influenza A virus [21]): < 5.40; pEC50 (Influenza A virus [22]): < 5.40; pEC50 (Influenza B virus [23]): < 5.40; pEC50 (Human betaherpesvirus 5 [24]): 5.05; pEC50 (Human betaherpesvirus 5 [25]): 5.09; CC50 (HeLa): 17.5 µM; pEC50 (Human alphaherpesvirus 3 [26]): 5.02; pEC50 (Human alphaherpesvirus 3 [27]): < 4.70; CC50 [28]: > 100 µM; pEC50 [29]: < 4.00; pEC50 (Felid alphaherpesvirus 1): < 4.00; pEC50 [30]: < 5.70; pEC50 [31]: < 5.70; inhibition [32]: 66%
CCOC(=O)c1c(C)nc(NCCCCNc2ccnc3cc(Cl)ccc23)nc1C,7.38,5.78,39.422,0.8,4,0.48,100,< 4.70,< 4.70,< 4.70,< 4.70,< 4.70,< 4.00,< 4.70,< 4.00,< 4.00,> 20,≥ 20,< 4.70,< 4.70,pEC50 [17]: < 4.70; pEC50 (Influenza A virus [18]): < 6.10; pEC50 (Influenza A virus [19]): < 6.10; pEC50 (Influenza B virus [20]): < 6.10; pEC50 (Influenza A virus [21]): < 6.10; pEC50 (Influenza A virus [22]): < 6.10; pEC50 (Influenza B virus [23]): < 6.10; pEC50 (Human betaherpesvirus 5 [24]): < 5.40; pEC50 (Human betaherpesvirus 5 [25]): 5.28; CC50 (HeLa): 6.07 µM; pEC50 (Human alphaherpesvirus 3 [26]): 5.03; pEC50 (Human alphaherpesvirus 3 [27]): < 4.70; CC50 [28]: 14.5 µM; pEC50 [29]: < 5.40; pEC50 (Felid alphaherpesvirus 1): < 5.40; pEC50 [30]: < 5.70; pEC50 [31]: < 5.70; inhibition [32]: 100%
